PP1 inh: PP1-alpha phosphatase inhibitors, primary screen, counter-screen for PP5 inhibitor project, biochemical, fluorescence, OMFP substrate, single point | purified PP1alpha | AID 2235, 2010 | inhibition, % at 6.7 µM | 320,000 compounds, 0.9% hits | Serine/threonine-protein phosphatase PP1-alpha catalytic subunit (Homo sapiens), P62136;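 active = inhibition above the mean inhibition of all tested compounds plus 3 SD, computed separately for each screening campaign, cut at about 15% in these data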
GASC-1 inh: inhibitors of GASC-1 histone demethylase, primary screen, biochemical, fluorescence, DELFIA europium | 330,000 compounds, 0.069% hits | inhibition, % at 2.35 µM | AID 2099, 2009 | Lysine-specific demethylase 4C (Homo sapiens), Q9H3R0 | GST-JMJD2C(1-420) H3K9me3 demethylation;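 active = more than half of a compound's replicate wells show inhibition beyond 50%, single wells judged on their own value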;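 also: signal counts dimethyl H3K9 product captured on neutravidin plate; 0% = median of DMSO wells and 100% = 0.3 times that DMSO median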
PP5 primary: PP5 phosphatase inhibitors, primary screen, biochemical, fluorescence | Serine/threonine-protein phosphatase 5 (Homo sapiens), P53041 | purified PP5c, OMFP substrate fluorescence | inhibition, % at 6.7 µM | 320,000 compounds, 0.18% hits | AID 1987, 2009;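 active = inhibition above the campaign's mean inhibition across all tested compounds plus 3 SD, cut at about 9.5% in these data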;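 also: 0% = DMSO only and 100% = 100 µM cantharidin control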
T cell HTS: modulators of CD8 T cell-vesicle binding, primary screen, mouse 2C CD8+ T cells, flow cytometry. response (vesicle binding), % at 7 µM. 330,000 compounds, 0.068% hits. AID 2052, 2009. 2C CD8+ T cell-vesicle binding; hits give low values;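 active = response, share of CD8 T cells binding vesicles, and their 90th percentile fluorescence all below set limits, cut at about 80% in these data, passing the limit was not always enough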;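 also: values below 100% mean blocked vesicle binding to the CD8+ T cells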
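Benchmarks: naked versus QL9-loaded vesicles / Assay system: purified 2C TCR transgenic mouse naive CD8+ T cells / Technique: high-throughput flow cytometry with anti-B7-1 and anti-CD8 staining / Timing: Cell–vesicle co-incubation 1.5 h at 37 °C, staining 20 min on ice / Read-out: percent CD8+ FL2 mean versus row control / Probe or stimulus: QL9-loaded Drosophila micro-vesicles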
HTR2A ag: mouse Htr2a agonists via beta-arrestin recruitment, primary screen, cell-based, luminescence; 360,000 compounds, 0.66% hits; CHO-K1 mHTR2A beta-arrestin complementation; percent of 30 µM serotonin response; 5-hydroxytryptamine receptor 2A (Mus musculus), P35363; activation, % at 7.6 µM;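 active = activation above a run cutoff, the mean activation of all tested compounds plus 3 SD, cut at about 14% in these data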;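 also: 0% = plate median of compound wells and 100% = 30 µM serotonin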
Target sequence (P35363 whole entry, looked up): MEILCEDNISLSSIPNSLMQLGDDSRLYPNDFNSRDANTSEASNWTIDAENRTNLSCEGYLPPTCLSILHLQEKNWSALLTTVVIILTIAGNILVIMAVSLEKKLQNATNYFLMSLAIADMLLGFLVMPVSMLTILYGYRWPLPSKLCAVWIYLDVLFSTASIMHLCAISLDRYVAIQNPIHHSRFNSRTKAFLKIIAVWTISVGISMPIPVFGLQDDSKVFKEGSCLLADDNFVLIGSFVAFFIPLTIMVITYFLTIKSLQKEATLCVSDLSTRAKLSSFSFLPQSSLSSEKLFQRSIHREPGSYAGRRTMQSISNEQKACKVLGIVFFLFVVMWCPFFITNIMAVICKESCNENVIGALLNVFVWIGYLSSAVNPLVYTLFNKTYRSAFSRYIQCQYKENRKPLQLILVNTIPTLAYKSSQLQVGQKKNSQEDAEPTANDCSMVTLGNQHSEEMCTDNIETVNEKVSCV
An asterisk follows results filed as active; i = inactive; . = no result given; ! = not active in a repeat. An excerpt weighted towards active compounds, which were near 1.7% of everything screened.

SMILES | PP1 inh | GASC-1 inh | PP5 primary | T cell HTS | HTR2A ag
COc1ccc(OCC(O)CNC(=O)c2ccc(C)cc2)cc1 (configuration not stated) | -6 | -1 | 1 | 244 | -2
CCOC(=O)N1CCN(CCC(=O)Nc2cccc(Br)c2)CC1 | 18*! | 2 | 0 | 237 | -4
O=C(COc1ccccc1)Nc1nnc(-c2ccccc2)o1 | 15* | 0 | 1 | 349 | -1
CN1C=Nc2c(ncn2C2CCC(CO)O2)C1O (configuration not stated) | . | . | . | . | 0
CCN1CCN(CC(=O)Nc2ccc3c(c2)OCO3)C(=O)C1=O | 2 | -3 | 4 | 548 | 23*
CCCCCn1c(SCc2ccncc2)nc2cc(C(=O)NCc3ccco3)ccc2c1=O | 16* | 0 | 3 | 173 | -5
Cc1csc2nc(O)c(C(=O)NCc3ccc4c(c3)OCO4)c(=O)n12 | 17* | -10 | -2 | 270 | -1
Cc1ccc(Nc2nc(N)nc(CSc3nnnn3-c3ccccc3)n2)cc1 | 16* | 8 | -1 | 957 | -7
O=C(Cn1cnc2sc(-c3ccccc3)cc2c1=O)NCc1ccccc1 | 15* | 14 | 5 | 288 | 3
Cc1ccccc1-c1cc2nc(-c3ccc([N+](=O)[O-])cc3)cc(=O)n2[nH]1 | 16* | -3 | 0 | 266 | 1
COC(=O)C=CC(=NNc1ccccc1)c1ccccc1 | . | . | . | . | 3
CC(C)C(NC(=O)CN(c1ccc2c(c1)OCCO2)S(=O)(=O)c1ccccc1)C(C)C | -3 | 7 | 0 | 384 | -1
COc1ccc(-c2csc(Nc3ccc(S(=O)(=O)Nc4cc(OC)nc(OC)n4)cc3)n2)cc1 | 1 | 23 | 2 | 310 | 0
O=S(=O)(Cc1cc(NCc2ccccc2)nc(-c2ccncc2)n1)c1ccccc1 | -1 | 10 | 3 | 149 | 0
COc1cccc(N=Nc2c(N)[nH]n3c(=O)c4c(nc23)CCCC4)c1 | 17* | -11 | 2 | 173 | 0
c1ccc(CSC2=NNC(c3ccccn3)S2)cc1 (configuration not stated) | 4 | -15 | -1 | 68* | -1
CCCCc1ccc(NC(=O)CSCc2cc(=O)[nH][nH]2)cc1 | 16* | 2 | 0 | 239 | 1
CCn1c(=S)sc2c(=O)n(CC(=O)Nc3cccc(OC)c3)c(C)nc21 | -2 | 27 | -3 | 463 | 3
CCc1ccccc1NNC(=O)c1snnc1C | -1 | 15 | 0 | 52* | -1
Cc1cccc(NC(=O)Cn2c([N+](=O)[O-])cnc2C)c1C | 0 | -2 | -1 | 226 | .
C=CC(C)(C)c1c(O)c(CC=C(C)C)c(O)c2c(=O)c3ccc(O)c(O)c3oc12 | 1 | -30 | 4 | 32* | 3
CC(=O)N(C)C1=C(N2CCOCC2)C(=O)c2ccccc2C1=O | 1 | 99* | 6 | 486 | 7
CN(C)c1ncnc2c1ncn2[C@H]1CN(CCN2CCOCC2)C[C@@H](CO)O1 | . | . | . | . | 7
O=C(N/N=C/c1ccccn1)c1cc(-c2ccccc2Cl)n[nH]1 | 3 | -15 | 0 | 229 | -4
COC(=O)c1ccc(NC(=O)COc2ccc(C3C(C#N)=C(N)Oc4c3ccc3ccccc43)cc2OC)cc1 (configuration not stated) | 16* | -2 | 3 | i | 8
SMILES | PP1 inh | GASC-1 inh | PP5 primary | T cell HTS | HTR2A ag
Cc1ccc(OCCCN2C(=O)C(=O)c3cccc(C)c32)cc1 | 16* | 4 | 2 | 146 | -7
COc1ccc(OCc2n(CC(=O)OC3CC(C)CCC3C(C)C)c3ccccc3[n+]2C)cc1 (configuration not stated) | 16* | -6 | 2 | 376 | -6
COc1cccc(NC(=O)COC(=O)C2=NN(c3ccccc3)C(=O)CC2)c1 | . | 1 | . | 369 | 1
COc1cc(NC(=O)c2ccnc(N)c2)cc(C(=O)Nc2cccc(C(F)(F)F)c2)c1 | 13 | 0 | 2 | 612 | -2
CCN(CC)C(=O)c1ccc(NS(=O)(=O)c2ccc3[nH]c(=O)[nH]c3c2)cc1 | . | 6 | . | 300 | 12
CCCCC1=CC2=C(c3ccco3)C(=O)C(C)(OC(=O)c3ccc(OC)cc3)C(=O)C2=CN1Cc1ccc2c(c1)OCO2 (configuration not stated) | 24* | 7 | 2 | 645 | 1
Cc1nc(Cl)c(C(=O)NC(=O)NCc2ccccc2)c(C)c1Cl | -3 | -1 | -1 | 0.0* | 6
C[C@@H]1O[C@@H](OC[C@H]2O[C@@H](Oc3cc(O)c4c(=O)cc(-c5ccc(O)c(O)c5)oc4c3)[C@H](O)[C@@H](O)[C@@H]2O)[C@H](O)[C@H](O)[C@H]1O | . | 100* | . | i | -5
CCOc1ccc(Oc2ccccc2NC(=O)CN2C(=O)NC3(CCCC3)C2=O)cc1 | -11 | 25 | 2 | 0 | 1
CC1(C)SC[C@H](C(=O)Nc2cccc(Cl)c2)N1C=O | -1 | 10 | 6 | 52* | -4
Cc1ccc2nc(-c3ccc(NC(=O)CSc4nc(N)cc(=O)[nH]4)cc3)sc2c1 | 16* | 4 | -2 | 0 | -2
O=C(CCCN1C(=O)/C(=C/c2ccccc2Cl)SC1=S)NNC(=O)c1ccccc1Cl | 17* | -5 | 4 | 414 | -1
CC(=O)C1=C(C)NC(SCC(=O)c2ccc(-c3ccccc3)cc2)=C(C#N)C1c1cccnc1 (configuration not stated) | 27* | 14 | 0 | 0 | .
COc1ccc(C)cc1N(CC(=O)N1CCCCCC1)S(=O)(=O)c1ccc(C)cc1 | 1 | -18 | 3 | 263 | -6
COCCCN1C(=O)C(O)=C(C(=O)c2ccc(C)o2)C1c1cccc(Br)c1 (configuration not stated) | 18* | -2 | 2 | 54 | 0
CCOC(=O)c1c(N)sc2c1CCC1C(=O)N(C3CCCCC3)C(=O)C21 (configuration not stated) | 15* | -2 | 3 | 210 | 0
COc1ccc(Cn2nnnc2C(c2cccs2)N2CCCCCC2)cc1 (configuration not stated) | 3 | 3 | 0 | 52* | -2
COC(=O)c1c(NC(=O)COC(=O)c2ccc(Cl)nc2)sc(C)c1C | -5 | -11 | -2 | 49* | 0
COc1ccc2cc([C@H](C)C(=O)O)ccc2c1 | -1 | 7 | -2 | 381 | 41*
O=C(/C=C/c1cn(-c2ccccc2)nc1-c1cccc(Cl)c1)N1CCN(c2ccccn2)CC1 | 2 | 12 | 3 | 361 | 3
CCOC(=O)N1CCC(N2C(=O)c3ccccc3C2Nc2ccccc2C)CC1 (configuration not stated) | -3 | 21 | 3 | 454 | -4
CC(NC(=O)c1cccc(S(=O)(=O)N(C)c2ccccc2)c1)c1cccnc1 (configuration not stated) | . | 2 | . | 288 | 7
Cc1cc(N/N=C/c2ccc(O)cc2O)nc(-n2nc(C)cc2C)n1 | 16* | 38 | 6 | 534 | -25
